Source: ChEMBL document CHEMBL1795268, “Synthesis and antimicrobial activity of some novel dicationic sulphonophanes” (2011)
In brackets after ≈: the same amount, converted by molar mass. Activity calls are given as the source filed them. The calls are words filed in the database; no cut-off is given here.

Assays:
Proteus vulgaris = experiment: Antimicrobial activity against Proteus vulgaris after 24 hrs by agar well diffusion assay; type: functional
Summary of the method: (§1)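 Bacterial isolates from a university culture collection were grown in Mueller-Hinton broth for 8 h at 37 °C, then swabbed onto nutrient agar plates. Test solutions went into wells cut in the agar, with commercial antibiotics as positive reference. Plates were incubated at 37 °C for 24 h, and the MIC was read from the zones of inhibition.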

Vibrio cholerae = experiment: Antimicrobial activity against Vibrio cholerae after 24 hrs by agar well diffusion assay; type: functional
Bacillus subtilis = experiment: Antimicrobial activity against Bacillus subtilis after 24 hrs by agar well diffusion assay; type: functional; summary of the method: as §1
Staphylococcus aureus = experiment: Antimicrobial activity against Staphylococcus aureus after 24 hrs by agar well diffusion assay; type: functional; summary of the method: as §1
Escherichia coli = experiment: Antimicrobial activity against Escherichia coli after 24 hrs by agar well diffusion assay; type: functional; summary of the method: as §1
Candida albicans = experiment: Antifungal activity against Candida albicans after 48 hrs by agar well diffusion assay; type: functional
Summary of the method: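 C. albicans, kept on Sabouraud's dextrose agar, was grown in Sabouraud's dextrose broth at 37 °C for 8 h to make the inoculum for agar well diffusion. The MIC was recorded.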

[1] = target: Gyrase B (Escherichia coli) (UniProt Q6S6F1); experiment: Inhibition of Escherichia coli DNA gyrase B

Compound	MIC (Proteus vulgaris) [µg/mL]	MIC (Vibrio cholerae) [µg/mL]	MIC (Bacillus subtilis) [µg/mL]	MIC (Staphylococcus aureus) [µg/mL]	MIC (Escherichia coli) [µg/mL]	MIC (Candida albicans) [µg/mL]	inhibition [1]
O=S1(=O)c2ccc(cc2)Cn2cc[n+](c2)Cc2ccc(cc2)-c2cccc(c2)-c2ccc(cc2)C[n+]2ccn(c2)Cc2ccc1cc2.[Br-].[Br-]	20	25	15	30	25	5	–
O=C1c2ccc(cc2)C[n+]2ccn(c2)Cc2ccc(cc2)S(=O)(=O)c2ccc(cc2)Cn2cc[n+](c2)Cc2ccc(cc2)C(=O)c2cccc1c2.[Br-].[Br-]	25	30	35	40	30	15	–
O=S1(=O)c2ccc(cc2)Cn2cc[n+](c2)Cc2cccc(c2)C[n+]2ccn(c2)Cc2ccc1cc2.[Br-].[Br-]	40	35	20	30	55	40	–
O=C1c2ccc(cc2)C[n+]2ccn(c2)Cc2ccc(cc2)S(=O)(=O)c2ccc(cc2)Cn2cc[n+](c2)Cc2ccc1cc2.[Br-].[Br-]	30	5	15	15	25	5	Active
Clc1ccccc1C(c1ccccc1)(c1ccccc1)n1ccnc1 [CLOTRIMAZOLE]	–	–	–	–	–	5 (≈ 14.5 µM)	–
O=S1(=O)c2ccc(cc2)Cn2cc[n+](c2)Cc2ccccc2C[n+]2ccn(c2)Cc2ccc1cc2.[Br-].[Br-]	60	35	40	40	30	20	–
COc1cc2c(OC)cc1C[n+]1ccn(c1)Cc1ccc(cc1)S(=O)(=O)c1ccc(cc1)Cn1cc[n+](c1)C2.[Br-].[Br-]	30	40	15	10	30	10	–
O=S1(=O)c2ccc(cc2)Cn2cc[n+](c2)Cc2ccc(cc2)C[n+]2ccn(c2)Cc2ccc1cc2.[Br-].[Br-]	40	70	30	25	60	25	–
O=S1(=O)c2ccc(cc2)Cn2cc[n+](c2)Cc2ccc(cc2)S(=O)(=O)c2ccc(cc2)C[n+]2ccn(c2)Cc2ccc1cc2.[Br-].[Br-]	15	10	10	5	15	5	Active
O=C(O)c1cn(C2CC2)c2cc(N3CCNCC3)c(F)cc2c1=O [CIPROFLOXACIN]	10 (≈ 30.2 µM)	10 (≈ 30.2 µM)	5 (≈ 15.1 µM)	5 (≈ 15.1 µM)	5 (≈ 15.1 µM)	–	–
